MC4R barr agon: agonists of human melanocortin 4 receptor (MC4R) beta-arrestin. P32245. U2OS MC4R beta-arrestin complementation, luminescence; percent of melanotan II response, DMSO zero. activation, % at 8.9 µM. hit rate 0.98% among 360,000. AID 540308;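 active means activation above a per-plate cutoff, the mean activation of sample wells on that plate plus 3 SD, cut at about 8% in these data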
Target sequence (P32245 whole entry, looked up): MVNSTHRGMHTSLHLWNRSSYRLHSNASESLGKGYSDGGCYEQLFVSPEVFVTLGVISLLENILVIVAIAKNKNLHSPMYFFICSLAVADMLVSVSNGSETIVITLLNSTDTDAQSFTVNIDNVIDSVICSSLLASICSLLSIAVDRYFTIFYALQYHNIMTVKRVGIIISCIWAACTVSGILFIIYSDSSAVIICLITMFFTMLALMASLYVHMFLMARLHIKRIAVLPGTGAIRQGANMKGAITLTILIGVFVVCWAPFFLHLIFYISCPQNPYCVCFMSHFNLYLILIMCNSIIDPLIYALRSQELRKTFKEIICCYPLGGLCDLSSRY
NLRP3 yeast inh: inhibitors of NALP3 inflammasome in yeast | Yeast reconstituted NLRP3/ASC/caspase-1, beta-gal luminescence, 24 h | inhibition, % at 10 µM | hit rate 0.39% among 330,000 | AID 2825;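 active means inhibition of 50% or more; inactive means inhibition below 50%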;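 further: plate controls were induced DMSO wells for no effect and uninduced yeast grown without galactose for full effect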
MC4R antag cAMP: blocks human MC4R cAMP signaling. AID 540295. inhibition, % at 6.5 µM. MC4R-expressing cells, MTII-stimulated cAMP, LANCE TR-FRET. P32245. hit rate 0.48% among 360,000;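 active means inhibition above its plate's cutoff, the mean of tested wells on that plate plus 3 SD, cut at about 29% in these data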;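 further: 0% = Melanotan II alone and 100% = Melanotan II plus saturating MCL0020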
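material = U2OS cells stably expressing human melanocortin 4 receptor (MC4R) | also added = Melanotan II challenge | dosing = single nominal compound dose of 6.5 µM | detection = TR-FRET with Eu-cAMP and labeled anti-cAMP, 671 nm | replication = singlicate | timing = compound 30 min, challenge 1 h, detection 1 h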
NALP1 yeast inh: NALP1 inhibition; S. cerevisiae NALP1/ASC/caspase-1 growth, X-gal OD620, 72 h; AID 2071; hit rate 0.61% among 280,000; inhibition, % at 10 µM; in the data active means inhibition mostly above about 24%, no sharp cut-off; inactive means mostly below about 32%
Bfl-1 A1 inh: inhibitors of the anti-apoptotic protein A1, read as caspase activation; MEF A1-2A-BIM cells, Caspase-Glo 3/7 luminescence, 3 h; percent of clofoctol response, vehicle zero; caspase activation, % (concentration not given with the values); hit rate 0.066% among 330,000;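 active means over half of replicate activation scores above 10%, or exactly half above 10 with the replicate mean above 10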
TbMetRS inhib: Trypanosoma brucei MetRS inhibition. hit rate 0.4% among 360,000. purified T. brucei MetRS, ATP depletion, Kinase-Glo luminescence. inhibition, % at 11.9 µM. AID 624268;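 active means inhibition above a per-plate cutoff of the control wells' mean inhibition plus 3 SD, cut at about 5.5% in these data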;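 further: 0% = DMSO wells median and 100% = median of wells with control inhibitor compound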
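Measured by: Kinase-Glo luciferase luminescence reporting remaining unconsumed ATP. Material: purified T. brucei MetRS enzyme. Doses: 11.9 µM compound single dose, 0.9% DMSO. Medium: HEPES buffer containing pyrophosphatase, BSA, spermine, DTT. Times: 15 min preincubation, 2 h reaction, all 25 °C. Reagent: methionine, ATP and bulk E. coli tRNA.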
MC4R barr ag: human MC4R beta-arrestin agonism confirmation; AID 602192; shares compounds with MC4R barr agon; activation, % at 8.9 µM; U2OS MC4R beta-arrestin recruitment, luminescence; scaled DMSO 0%, Melanotan II 100%; hit rate 31% among 2,400;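 active means mean activation across replicates above the hit cutoff set in the earlier primary screen, cut at about 8% in these data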
MOR DOR agonist: counter-screen for MC4R agonists: agonists of mu-delta opioid heterodimer; hit rate 5.8% among 2,400; AID 602194; activation, % at 9.2 µM; U2OS PathHunter beta-arrestin, beta-gal luminescence; percent of deltorphin B response, DMSO zero; shares compounds with MC4R barr agon;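 active means mean activation across replicates exceeds the hit threshold derived in the earlier primary screen, cut at about 18% in these data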;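 further: 100% = deltorphin B at 0.9 µM final and 0% = DMSO alone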
* hit, by the source's call; ? = inconclusive; . = no result given. Rows were chosen to be rich in hits. Some 2.5% of all compounds tested hit in one or more screens of this group.

SMILES	MC4R barr agon	NLRP3 yeast inh	MC4R antag cAMP	NALP1 yeast inh	Bfl-1 A1 inh	TbMetRS inhib	MC4R barr ag	MOR DOR agonist
O=C(NCCC(=O)N1CCCCCCC1)c1ccc(Cl)cc1	-3.2	35.1	1.4	.	-0.5	-0.3	.	.
CCOC(=O)N1CCC(NC(=O)Cn2cc3c(n2)CCC(C)C3)CC1 (stereo not drawn)	0.2	13.8	7.4	-103.1	0.2	-0.5	.	.
CCOC(=O)[C@@H]1[C@H]2COc3ccc(Br)cc3[C@H]2N2C(=O)N(c3ccc(Cl)cc3)C(=O)[C@]12C	-1.1	-0.5	14.5	.	?	0.0	.	.
O=C(OC(C(=O)Nc1ccc(Cl)cc1C(F)(F)F)c1ccccc1)c1c(Cl)cccc1Cl (stereo not drawn)	0.6	22.9	4.2	.	0.3	-1.2	.	.
CCCNc1c(NS(=O)(=O)c2ccc(C(C)(C)C)cc2)c(=O)oc2ccccc12	11.0*	0.7	5.3	9.9	-0.5	-0.4	1.9	5.6
COc1ccc(CCNC(=O)CC(=O)N/N=C/c2ccc(Br)cc2)cc1OC	-1.2	13.5	7.6	9.7	-0.6	-1.2	.	.
Cc1cc(F)cc(-c2cc(C(=O)NCC3CCCCC3)[nH]n2)c1	12.5*	.	-2.6	.	.	-0.3	0.3	4.6
CCOc1ccc(CCNC(=O)CSC(=S)N2CCCC2)cc1OCC	-2.4	22.9	4.0	.	0.3	-0.3	.	.
COc1ccc2nc(NC(=O)c3ccc(F)cc3)sc2c1	13.2*	31.6	-0.5	-16.7	-6.1	0.0	-1.4	4.4
CCOc1ccc(-n2c(SCC(=O)Nc3ccc(Br)cc3)nc3n[nH]c(C)c3c2=N)cc1	16.6*	-2.3	1.6	-1.6	8.4*	0.0	4.3	8.8
C=CCc1ccc(O)c(-c2cc(CC=C)ccc2O)c1	9.7*	5.8	7.4	4.8	0.9	1.1	5.2	8.6
Cc1cc(NC(=O)COC(=O)c2oc3c(ccc4ccccc43)c2C)no1	18.1*	1.8	17.1	34.6	?	-0.7	6.1	6.2
Oc1ccc(N=Nc2ccc3c(c2)OCCO3)c2cccnc12	-2.2	26.3	1.5	6.0	-4.0	-0.6	.	.
C=CCc1ccccc1OCC(O)CN1CCOCC1 (stereo not drawn)	-0.4	15.8	9.5	.	1.1	-0.1	.	.
C=CCNC(=S)N/N=C/c1cn(-c2ccccc2)nc1-c1ccc(OC)cc1	15.4*	-12.0	2.4	5.0	-0.2	-0.7	4.9	3.8
O=C(CCl)N(Cc1ccccc1)c1ccccc1	19.7*	-53.6	-0.1	10.0	0.0	-0.6	14.9*	18.2*
Cc1cnc(NC(=O)CSc2nc3ccccc3s2)s1	0.5	13.1	3.1	4.2	-0.1	0.3	.	.
Cc1cc(-n2c(SCC(=O)NCc3cccs3)nc3n[nH]c(C)c3c2=N)ccc1Cl	13.4*	-1.7	16.6	-2.7	0.0	-0.6	4.7	6.7
COc1cc(-c2cnc3c(NC=O)cc(-c4cccc(C(F)(F)F)c4)cn23)cc(OC)c1OC	18.3*	.	-1.5	.	.	-0.1	7.0	4.6
Cc1cc(C(=O)COC(=O)c2cccnc2Cl)c(C)n1C	-0.9	32.1	6.7	.	-11.4	0.2	.	.
COc1cccc(CNC(=O)CSc2nnc3c(n2)[nH]c2ccc(OC)cc23)c1	0.2	8.5	5.6	1.4	0.6	1.0	.	.
CN(C)CCNC(=O)c1cccc(-c2cc(NC=O)c3ncc(-c4cccc(C(F)(F)F)c4)n3c2)c1	23.4*	.	-6.0	.	.	-0.4	29.0*	7.0
Cc1ccccc1OC1(C)CCN(Cc2ccc(-c3ccccn3)cc2)C1 (stereo not drawn)	15.3*	.	9.3	.	.	-0.4	3.5	7.7
Cc1ccc2nc(-c3ccc(NC(=O)CN4CCN(c5ccccn5)CC4)cc3)sc2c1	10.0*	4.2	19.3	-18.0	-0.4	0.5	1.3	3.4
O=C(O)c1ccc(N=Cc2c(O)ccc3oc4c(c23)CCCC4)cc1	1.9	13.3	3.2	-1.0	-0.4	0.1	.	.
SMILES	MC4R barr agon	NLRP3 yeast inh	MC4R antag cAMP	NALP1 yeast inh	Bfl-1 A1 inh	TbMetRS inhib	MC4R barr ag	MOR DOR agonist
Cc1ccc(-c2cc(C(=O)N/N=C/c3c(C)nn(C)c3C)c3ccccc3n2)cc1C	11.0*	8.8	9.8	-7.5	-0.5	-0.6	9.3*	3.9
COc1ccc2nc(NC(=O)c3ccc(-n4nc(C)cc4C)cc3)sc2c1	19.9*	17.6	-1.6	25.5	0.0	-0.3	-2.9	7.8
COc1ccc(OC)c(NC(=O)c2cc3c(Cl)nc4ccccc4c3s2)c1	27.8*	9.5	4.7	15.6	?	-0.5	6.0	19.1*
CC(=O)Nc1cc(-c2ccc(S(C)(=O)=O)cc2)cn2c(-c3ccc(F)c(Cl)c3)cnc12	19.5*	.	11.5	.	.	-0.1	16.9*	3.6
Cc1cccc(NS(=O)(=O)c2cccc(C(=O)N3CCN(C/C=C/c4ccccc4)CC3)c2)c1	-0.1	12.7	7.9	.	-0.8	-0.1	.	.
COc1ccc(C(C)(O)c2nc(-c3ccc(F)cc3OC)cs2)cc1 (stereo not drawn)	-0.1	.	-4.0	.	.	-0.3	.	.
Cc1cc(N/N=C\c2ccccc2)nc(-c2ccccc2O)n1	20.3*	25.8	-1.9	-9.5	-0.9	-1.4	2.1	6.1
CC1(C(=O)NS(=O)(=O)c2ccc(C#N)cc2)CCN1C(=O)Cc1cccc2ccccc12 (stereo not drawn)	-2.1	.	1.6	.	.	0.0	.	.
NC(=O)c1ccc(NC(=O)COC(=O)CCC2CCCCC2)cc1	1.4	-8.1	6.6	.	0.9	0.0	.	.
O=C(NCc1ccccc1)c1cccc2c1C(=O)c1ccc(/C=C/c3ccccc3)cc1S2(=O)=O	0.3	10.6	-3.0	.	1.9	-0.7	.	.
Cc1cccc(OCC(=O)Nc2ccc3c4c(cccc24)CC3)c1C	30.7*	16.7	-0.7	19.0	1.1	-0.5	2.5	4.0
CCCc1c(C(=O)NNc2ccc(C)cc2)cnn1-c1ccccc1	-2.0	25.4	-0.8	-3.7	-0.3	-0.7	.	.
Cc1ccc(C(=O)O/N=C/c2c(N3CCOCC3)n(C)c3ccccc23)cc1	-0.2	46.6	-1.6	-3.6	-1.2	-2.4	.	.
CCCCN(C(=O)CSc1nc2ccccc2n1CC)C1CCS(=O)(=O)C1 (stereo not drawn)	-1.4	10.5	5.6	.	-0.4	-0.2	.	.
COc1ccc(C(=O)Nc2ccccc2-c2nnn(CC(=O)NCc3ccco3)n2)cc1	10.8*	-2.6	12.2	23.5	-1.0	0.1	10.1*	8.1

High-throughput results as filed in PubChem.
